High-throughput results (PubChem)
Only some compounds are listed: those with a hit (about 2.2% of all), similar ones and a draw of the others.
rRNA inh HTS – inhibits bacterial ribosomal RNA function over humanized ribosomes; E. coli WT GFP vs humanized-ribosome RFP mutants, fluorescence, 24 h; stronger effect = lower value; DMSO median 0, no signal -100; GFP signal change (wild-type ribosome), % (test concentration not listed); 1.6% of 350,000 active;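 active = significant combined selectivity score with lowered wild-type GFP, culture density cut under 30%, mutant RFP and density less affected; inactive = any of these conditions unmet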
Mot1-301 SUMO – inhibitors of SUMOylation pathway: yeast Mot1-301 growth rescue | S. cerevisiae Mot1-301 growth rescue, ATP luminescence, 38.5C; percent above DMSO median, 100 means doubled | growth rescue, % at 18.8 µM | 1% of 320,000 active | AID 2716;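 active = every valid replicate shows activation above 250% relative to neutral control wells; inactive = the rest, any valid replicate at or below 250%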;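 note: OY570 slx delta 5 strain wells were the positive control but not used for scaling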
Cneo AK release – Cryptococcus neoformans lysis via adenylate kinase release; C. neoformans lysis, adenylate kinase release luminescence, 4 h; normalised: neutral wells 0, clomiphene wells 100; lysis activity, % at 15 µM; 0.2% of 360,000 active; AID 651654;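 active = mean lysis activity across replicates of at least 80%, whatever share of replicates individually reach that level; inactive = mean lysis activity below 80%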
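Schedule: static 4 h at 37 °C with compound, 1 h detection; system: C. neoformans cells; benchmarks: Clomiphene as positive control; buffer or medium: fresh YPD medium; measure: luminescence rise reflecting yeast cell lysis; measured by: luminescent adenylate kinase detection reagent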
PglD DTNB – PglD (C. jejuni) enzyme inhibition; purified PglD enzyme, DTNB colorimetric CoA detection; inhibition, % at 12.5 µM; 0.098% of 360,000 active; AID 602405; in the data active = inhibition above about 16%, passing the limit was not always enough
Yeast superoxide – lowers age-related superoxide in aged yeast cells | S. cerevisiae aged cells, superoxide DHE fluorescence; stronger effect = lower value | superoxide response (% of plate mean), % at 10 µM | 0.18% of 330,000 active;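 active = superoxide response under a set limit, about three screen SD below normal, cut at about 65% in these data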;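 note: yeast aged for seven days with compound at 30 °C before DHE staining; 100% = average MFI of all compound-treated wells on the plate with controls excluded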
Mot1 SUMO dose – yeast SUMO pathway inhibition in dose response. shares compounds with Mot1-301 SUMO. 2,300 tested, under 10 active. growth activity, percent, % at 42 µM. S. cerevisiae Mot1-301 galactose growth, ATP luminescence, 24 h; -100 = growth of slx-deleted rescue strain. AID 493004;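 active = Signal drops as the depositor expects, and the fitted half-maximal dose is no more than ten times the top valid tested dose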;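 note: more negative values mean stronger growth rescue toward the control strain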
Starred values were filed as active, the others as inactive; / = no result shown; + = active, no number.

SMILES	rRNA inh HTS	Mot1-301 SUMO	Cneo AK release	PglD DTNB	Yeast superoxide	Mot1 SUMO dose
N#C/C(=C/c1ccc(N2CCCCC2)o1)C(=O)Nc1ccc(Cl)cc1	/	587.2*	-5.3	-2.2	88.6	0.4
CCOc1ccccc1/C=N\Nc1cnn(Cc2ccccc2)c(=O)c1Cl	6.1	+	/	/	98.5	0.1
COc1ccc(S(=O)(=O)N2CCN(C(=O)COc3ccc4c(C)cc(=O)oc4c3)CC2)cc1	/	-9.5	1.6	-4.5	/	/
COC(=O)c1cnc2ccccc2n1	/	-5.7	-2.3	-2.4	94.6	/
C[C@@H]1CN([C@@H](C)CO)C(=O)c2cc(NS(=O)(=O)c3cn(C)cn3)ccc2O[C@@H]1CN(C)Cc1ccc(-c2ccccc2)cc1	0.7	/	-3.0	1.6	/	/
Cc1ccc(-c2csc3nc[nH]c(=O)c23)c(C)c1	-13.9	1.5	0.8	2.0	93.5	/
C/C(CC(=O)Nc1cccc(Cl)c1Cl)=N\NC(=O)c1ccccc1C	14.8	452.0*	/	/	96.5	0.1
O=C(CCc1ccccc1)N1CCN(c2ccccc2F)CC1	0.6	793.0*	-0.6	3.1	76.4	0.0
O=C(c1cc(Cl)ccc1Cl)N1CCN(c2ccccn2)CC1	-5.2	-3.6	-0.6	5.1	84.2	/
CCOC(=O)c1ccc(CNC(=O)Cn2nnc(-c3ccc(C)cc3)n2)o1	/	+	9.6	-3.1	98.1	0.9
N/C(=N\NC(=O)c1sccc1OCc1ccc(Cl)cc1Cl)c1ccccn1	-16.4	529.1*	/	/	83.9	0.3
Cn1c(SCC(=O)N/N=C/c2ccc([N+](=O)[O-])s2)nnc1-c1ccc(Cl)cc1	/	957.8*	/	/	92.4	0.3
Cn1c(=O)c2c(ncn2CC(=O)OCC(=O)Nc2ccc(Cl)cc2)n(C)c1=O	/	846.7*	-1.1	5.7	105.2	0.0
CCCOc1ccccc1C1NC(=O)NC(C)=C1C(=O)OCCOC (stereo not given)	/	-11.7	-0.3	3.3	103.4	/
O=C(O)CCC(=O)Nc1cccc(C(=O)Nc2ccc(Br)cc2)c1	13.4	795.9*	6.1	-3.8	94.0	0.2
COc1cccc(-c2ccc3c(c2)[C@@H]2[C@@H](CCN2C(=O)c2ccc(F)cc2)[C@@H](CO)N3)c1	-1.0	/	7.9	-0.1	/	/
Cc1ccc(S(=O)(=O)N2[C@@H](c3ccc(Br)cc3)C(C(=O)O)=CC[C@H]2c2ccc(Cl)cc2)cc1	-7.1	/	-6.3	-3.3	91.0	/
COCCNC(=O)C(=O)NCC1OCCN1C(=O)c1ccc(Cl)cc1 (stereo not given)	/	525.5*	-0.1	-3.7	115.3	1.0
CCCC(=O)Nc1ccc(Sc2ccc([N+](=O)[O-])cc2)cc1	/	373.6*	-1.9	2.9	91.1	0.1
COc1ccc([C@@H]2CC=CC[C@H](C)Oc3ccccc3C(=O)N(C)[C@@H](C)C(=O)N2)c(OC)c1 (mixture of isomers)	-2.6	/	/	/	/	/
CO[C@H](CN(C)S(=O)(=O)c1ccccc1)[C@@H](C)CN(Cc1ccccc1Cl)[C@H](C)CO	2.4	/	54.8	3.7	/	/
Cc1noc(C)c1NC(=O)N(C)C[C@@H]1Oc2ccc(NS(=O)(=O)c3cn(C)cn3)cc2CC(=O)N([C@@H](C)CO)C[C@H]1C	5.0	/	2.0	4.1	/	/
CCOC(=O)C1CCN(C(=O)c2sccc2Cl)CC1	4.3	567.0*	2.2	-1.7	112.1	0.5
CN(C)S(=O)(=O)c1cccc(NC(=O)COc2nc3ccccc3nc2N2CCOCC2)c1	-29.7	523.7*	-1.1	5.4	99.4	0.1
Cc1ccc(NC(=O)C(c2ccccc2)N2CCN(CC(=O)NC3CC3)CC2)cc1Cl (stereo not given)	/	-12.3	-2.1	-5.3	108.5	/
SMILES	rRNA inh HTS	Mot1-301 SUMO	Cneo AK release	PglD DTNB	Yeast superoxide	Mot1 SUMO dose
Cc1cc(C)n(-c2nc(NCCCN(C)C)c3c4c(sc3n2)COC(C)(C)C4)n1	-6.9	4.5	-0.8	-1.3	96.5	/
CCCn1c(C)cc(/C=C(\C#N)C(=O)OCC(=O)NC(=O)NC(C)(C)C)c1C	/	0.9	/	/	118.0	/
C[C@H](CO)N1C[C@H](C)[C@H](CN(C)C(=O)CN(C)C)Oc2ncc(-c3ccc(F)cc3)cc2C1=O	2.2	/	38.3	0.7	/	/
CCCn1c(=O)c2ccccc2n2c(SCC(=O)N3CCc4ccccc4C3)nnc12	-2.6	433.5*	-0.1	7.1	90.4	-0.4
S=C1NC2(CCCCCC2)N=C1c1ccccc1	-4.5	47.9	60.5	0.4	90.8	/
CC(C)CC#Cc1ccc2c(c1)O[C@H](CN(C)Cc1ccccc1F)[C@H](C)CN([C@@H](C)CO)S2(=O)=O	6.1	/	11.5	1.2	/	/
CCN1C(=O)c2cccc3c(S(=O)(=O)Nc4ccc(OC)cc4OC)ccc1c23	/	767.9*	-0.8	-1.1	93.4	0.1
CCOC(=O)CSc1cc(C)nc2ccc(OC)cc12	4.1	476.2*	/	/	93.9	-0.4
CC(C)C(=O)NNc1ccc(C(F)(F)F)cn1	3.4	585.8*	-1.6	9.5	99.8	0.3
Cc1ccc(OCC(O)Cn2c3ccccc3c3ccccc32)cc1 (stereo not given)	/	8.3	-3.8	3.9	99.5	/
C/C=C/c1ccc([C@@H]2[C@H](CO)N(Cc3cncnc3)C23CN(C(C)=O)C3)cc1	-1.7	/	/	/	/	/
Cn1c(SCC(=O)Nc2nnc(-c3ccccc3)o2)nnc1C1CC1	8.1	544.6*	-2.7	2.2	99.7	-0.2
CC(=O)c1cccc(NC(=O)CN(c2cccc(F)c2)S(C)(=O)=O)c1	/	681.8*	-0.7	3.0	101.9	-0.3
COC(=O)C1CN(C(=O)C(C)Oc2ccc(F)cc2)c2ccccc2O1 (stereo not given)	2.2	748.4*	-0.9	0.6	110.0	0.4
Cc1ccc(OCC(=O)N(C)CC(=O)Nc2ccc(F)cc2)c([N+](=O)[O-])n1	8.7	-12.8	-4.3	10.6	100.5	/
CO[C@H]1CN(C)C(=O)c2cc(NC(C)=O)ccc2OC[C@@H](C)N(C(=O)CN2CCOCC2)C[C@H]1C	1.6	/	0.4	2.6	/	/
CCSc1nnc(-c2ccc(S(=O)(=O)N3CCCC3)cc2)n1C	/	8.0	-1.9	-1.1	89.9	/
CCCC#Cc1ccc2c(c1)O[C@H](CN(C)C(=O)Nc1ccccc1F)[C@@H](C)CN([C@@H](C)CO)S2(=O)=O	-6.9	/	1.3	1.2	/	/
C=CCN(C(=O)c1csnn1)C(C(=O)NC1CCCCC1)c1ccc(Cl)cc1 (stereo not given)	-4.0	69.5	3.5	-3.0	96.3	/
